In PMC3755449 (Nature communications, 2013):
Counter-ions that a name gives are not always drawn.

How the values were obtained:
[1] = system: P. falciparum clone FVO merozoites invading RBCs; experiment: Invasion assay using purified invasive merozoites; format: cell-based, Plasmodium falciparum; settings: 25 and 50 μM
Summary of the method: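 Merozoites come from an FVO line selected for prolonged free-merozoite survival. Synchronized schizonts are gradient-purified, ruptured 3 hr at 37°C, and merozoites are filtered twice through 1.2 μm. About 5×10⁷ merozoites are gassed with 2.5×10⁷ pre-warmed RBCs and a range of compound concentrations for 3–4 hr at 37°C. Free merozoites are removed at 50 g for 7 min. Rings are counted by SYBR green/MitoTracker flow cytometry; IC50 by nonlinear regression.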

[2] = system: schizont-infected RBCs (FVO clone); experiment: Schizont rupture assay; format: cell-based, Plasmodium falciparum; settings: 30 μM
[3] = system: AMA1 secretion onto merozoite surface; experiment: IFA of AMA1 secretion from micronemes; format: cell-based, Plasmodium falciparum; settings: non-permeabilizing IFA, 60 μM
Summary of the method: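 Schizonts rupture with or without test compound (60 μM) present beforehand. Released merozoites are probed with polyclonal anti-AMA1 antibodies by immunofluorescence under non-permeabilizing conditions to assess surface AMA1.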

[4] = biological target: Recombinant, his-tagged AMA1 (apical membrane antigen 1), 3D7 allele (Plasmodium falciparum (3D7 allele)) (UniProt Q7KQK5); experiment: AlphaScreen or HTRF

Row | Molecule | inhibition of merozoite invasion [1] | merozoite release from schizont-infected RBCs [2] | AMA1 secretion from micronemes [3] | IC50 [4] [nM]
1 | CN(C)CCCN1c2ccccc2C(C)(C)c2ccccc21 [NCGC00014044, Dimetacrine] | inhibited merozoite invasion | not affected |  | 
2 | Clc1cccc(C(c2ccc3[nH]cnc3c2)n2ccnc2)c1 (stereo not drawn) [NCGC00181034, Liarozole hydrochloride] | inhibited merozoite invasion | not affected | not affected | 
3 | DITQQAKDIGAGPVASCFTTRMSPPQQICLNSVVNTALSTSTQSAMK [Untagged RON2L peptide] |  |  |  | 100
